This is an account of results in ChEMBL document CHEMBL2062375, “Discovery of an orally efficacious inhibitor of anaplastic lymphoma kinase” (J Med Chem, 2012).

Series [1] is described as follows: AUC in Sprague-Dawley rat at 1 mg/kg, iv. The class given is ADME, organism-based. Details: dose 1 mg/kg, route intravenous. The note with it: plasma. In outline:
(§1)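 Rat PK. IV via the lateral tail vein, 1 mL/kg in 3% DMSO/30% Solutol/67% PBS, or oral gavage at 5 mL/kg in 40% HPβCD, after an overnight fast. Serial tail-vein blood was taken into heparin over 6 h. Plasma was acetonitrile-precipitated and analysed by LC-MS/MS. Parameters were noncompartmental, n = 3, mean ± SEM.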

For series [2], the target named is Tyrosine-protein kinase Fes/Fps (Homo sapiens, UniProt P07332). Particulars: 1 uM.
The target of series [3] is ALK tyrosine kinase receptor (Homo sapiens, UniProt Q9UM73). Put plainly: Inhibition of ALK tyrosine phosphorylation in human Karpas-299 cells after 2 hrs in presence of mouse plasma. The class given is cell-based.
Series [4] addresses Mitogen-activated protein kinase 8 (Homo sapiens, UniProt P45983). Put plainly: Inhibition of human JNK1alpha1. In outline: (§2)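 Millipore KinaseProfiler activity assays on a 259-kinase panel; kinases inhibited by ≥90% at 1 μM then taken to full IC50 determination.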
Series [5] has as its target Serine/threonine-protein kinase Chk2 (Homo sapiens, UniProt O96017). Particulars: 1 uM.
Series [6] deals with Vascular endothelial growth factor receptor 3 (Homo sapiens, UniProt P35916). Put plainly: Inhibition of human Flt4. An outline of the steps: as §2
A further series relates to NB1643. Kind of series: Antitumor activity against human NB1643 cells expressing ALK mutant F1174L assessed as growth inhibition administered as po bid. The class given is functional, organism-based.
Series [7] can be described thus: Oral bioavailability in Sprague-Dawley rat at 10 mg/kg. It is filed as ADME, organism-based. Particulars: in vivo. An outline of the steps:
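PK: overnight-fasted animals. Rat oral gavage 5 mL/kg in 40% HPβCD, serial tail-vein blood over 6 h. Dog oral gavage 1 mL/kg, monkey nasogastric 2 mL/kg, femoral-vein blood over 24 h. Plasma protein-precipitated with acetonitrile, LCMS/MS with internal standard; noncompartmental analysis, individual animals n = 3, mean ± SEM.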

Series [8] in a line: Half life in CD-1 mouse at 10 mg/kg, po. The note with it: in vivo. The arrangement: dose 10 mg/kg, route oral. It is filed as ADME, organism-based. An outline of the steps: (§3)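 Mouse PK. IV via the lateral tail vein in 3% DMSO/30% Solutol/67% PBS, or oral gavage in 100% PEG400, 100 μL dose volume, after an overnight fast. Trunk blood was taken from three mice per time point over 6 h. Plasma was acetonitrile-precipitated and analysed by LC-MS/MS. Parameters were derived noncompartmentally.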

Series [9] in a line: Volume of distribution in CD-1 mouse at 1 mg/kg, iv. The arrangement: dose 1 mg/kg, route intravenous. It is filed as ADME, organism-based. The note with it: in vivo. An outline of the steps:
(§4)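 Mouse IV PK: lateral tail vein dosing, 100 μL in 3% DMSO/30% Solutol/67% PBS; trunk blood from three mice per time point over 6 h. Plasma precipitated with acetonitrile, drug quantified by LCMS/MS against internal standard; noncompartmental analysis.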

A short description of series [10]: AUC in Sprague-Dawley rat at 10 mg/kg, po. The class given is ADME, organism-based. The arrangement: dose 10 mg/kg, route oral. The note with it: plasma. In outline: as §1
Series [11] in a line: Drug level in SCID mouse tumor xenografted with human KARPAS299 cells expressing NPM-ALK at 30 mg/kg, po after 2 hrs by LC-MS/MS analysis. It is filed as ADME, organism-based, Neoplasm, KARPAS-299. The note with it: read-out: Drug uptake. Details: dose 30 mg/kg, route oral.
Series [12] in a line: Drug level in SCID/beige mouse tumor xenografted with human KARPAS299 cells expressing NPM-ALK at 30 mg/kg, po bid after 2 hrs post last dose by LC-MS/MS analysis. Details: dose 30 mg/kg, route oral. The class given is ADME, organism-based, Neoplasm, KARPAS-299. Particulars: read-out: Drug uptake. In outline:
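Female SCID/beige mice, 6–8 weeks old, implanted sc in the left flank with exponentially growing Karpas-299 cells. At about 600 mm³ tumours, mice were randomized (8–10/group) and given PEG400 vehicle or compound orally b.i.d., 100 μL, for 12 days. Tumour volume (0.5236LW(L+W)/2) and body weight were recorded every 2–3 days; Mann–Whitney test. Plasma and tumour levels were measured by LC-MS/MS 2 h after the final dose, mean ± SEM.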

A short description of series [13]: Volume of distribution in Sprague-Dawley rat at 1 mg/kg, iv. It is filed as ADME, organism-based. The arrangement: dose 1 mg/kg, route intravenous. Particulars: in vivo. In outline: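 IV PK: rats via lateral tail vein (1 mL/kg; 3% DMSO/30% Solutol/67% PBS), serial tail-vein blood over 6 h. Dogs and monkeys via saphenous vein (0.5 mL/kg in 40% HPβCD), femoral-vein blood over 24 h. Acetonitrile protein precipitation, LCMS/MS; noncompartmental parameters from individual animals, n = 3, mean ± SEM.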

Series [14] in a line: Plasma clearance in CD-1 mouse at 1 mg/kg, iv. The class given is ADME, organism-based. Details: dose 1 mg/kg, route intravenous. An outline of the steps:
as §4

A short description of series [15]: Plasma concentration in SCID mouse xenografted with human KARPAS299 cells expressing NPM-ALK at 30 mg/kg, po after 2 hrs by LC-MS/MS analysis. It is filed as ADME, organism-based, KARPAS-299. Details: dose 30 mg/kg, route oral. An outline of the steps:
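Pharmacodynamic study: SCID mice bearing subcutaneous Karpas-299 xenografts given single 30 mg/kg oral dose; plasma drug levels measured by LCMS/MS, reported as mean ± SEM.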

The target of series [16] is Receptor-type tyrosine-protein kinase FLT3 (Homo sapiens, UniProt P36888). Kind of series: Inhibition of human Flt3. An outline of the steps: as §2
The nature of series [17]: Cmax in SCID mouse at 10 mg/kg, po. It is filed as ADME, organism-based. Details: dose 10 mg/kg, route oral. Particulars: in vivo. In outline:
as §3

SMILES strings stand for the structures. The source made the active and inactive calls. The calls are words filed in the database; no cut-off is given here.

Vascular endothelial growth factor receptor 3, sequence (P35916 whole entry): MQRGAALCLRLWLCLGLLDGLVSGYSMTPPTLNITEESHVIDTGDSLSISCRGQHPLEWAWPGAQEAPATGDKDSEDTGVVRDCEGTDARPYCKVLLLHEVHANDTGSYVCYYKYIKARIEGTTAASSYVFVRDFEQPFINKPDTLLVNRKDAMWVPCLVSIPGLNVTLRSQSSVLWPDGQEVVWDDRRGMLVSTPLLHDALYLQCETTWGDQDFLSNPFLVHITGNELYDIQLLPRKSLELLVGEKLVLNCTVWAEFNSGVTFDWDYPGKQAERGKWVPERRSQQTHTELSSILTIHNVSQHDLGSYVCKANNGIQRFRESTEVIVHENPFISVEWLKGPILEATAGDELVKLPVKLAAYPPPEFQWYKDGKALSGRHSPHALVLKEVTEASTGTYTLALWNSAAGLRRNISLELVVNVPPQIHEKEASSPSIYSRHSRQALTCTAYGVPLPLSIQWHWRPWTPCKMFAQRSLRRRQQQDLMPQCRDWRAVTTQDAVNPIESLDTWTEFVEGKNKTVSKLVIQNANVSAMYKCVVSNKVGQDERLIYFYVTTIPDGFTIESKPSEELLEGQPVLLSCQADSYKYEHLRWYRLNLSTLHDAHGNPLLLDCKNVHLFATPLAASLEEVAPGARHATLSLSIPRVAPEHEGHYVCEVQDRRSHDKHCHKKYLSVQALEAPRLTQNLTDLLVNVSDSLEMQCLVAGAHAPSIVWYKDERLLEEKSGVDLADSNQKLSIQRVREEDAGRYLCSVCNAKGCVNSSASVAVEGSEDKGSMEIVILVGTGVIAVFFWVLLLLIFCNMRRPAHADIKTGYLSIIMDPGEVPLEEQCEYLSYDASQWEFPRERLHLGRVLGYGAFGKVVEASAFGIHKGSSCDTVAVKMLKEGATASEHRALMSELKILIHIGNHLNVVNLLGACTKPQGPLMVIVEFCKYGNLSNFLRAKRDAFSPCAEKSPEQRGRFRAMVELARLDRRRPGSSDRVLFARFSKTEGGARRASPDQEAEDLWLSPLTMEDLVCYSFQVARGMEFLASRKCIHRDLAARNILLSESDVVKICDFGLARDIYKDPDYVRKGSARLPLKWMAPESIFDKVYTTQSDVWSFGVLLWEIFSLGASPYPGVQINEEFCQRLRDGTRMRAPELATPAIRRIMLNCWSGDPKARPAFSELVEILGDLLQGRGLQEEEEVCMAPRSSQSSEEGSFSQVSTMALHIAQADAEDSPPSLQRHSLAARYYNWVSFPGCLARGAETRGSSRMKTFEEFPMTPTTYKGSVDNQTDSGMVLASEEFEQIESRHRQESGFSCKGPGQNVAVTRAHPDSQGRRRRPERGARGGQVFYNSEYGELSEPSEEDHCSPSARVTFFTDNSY
Mitogen-activated protein kinase 8, sequence (P45983 whole entry): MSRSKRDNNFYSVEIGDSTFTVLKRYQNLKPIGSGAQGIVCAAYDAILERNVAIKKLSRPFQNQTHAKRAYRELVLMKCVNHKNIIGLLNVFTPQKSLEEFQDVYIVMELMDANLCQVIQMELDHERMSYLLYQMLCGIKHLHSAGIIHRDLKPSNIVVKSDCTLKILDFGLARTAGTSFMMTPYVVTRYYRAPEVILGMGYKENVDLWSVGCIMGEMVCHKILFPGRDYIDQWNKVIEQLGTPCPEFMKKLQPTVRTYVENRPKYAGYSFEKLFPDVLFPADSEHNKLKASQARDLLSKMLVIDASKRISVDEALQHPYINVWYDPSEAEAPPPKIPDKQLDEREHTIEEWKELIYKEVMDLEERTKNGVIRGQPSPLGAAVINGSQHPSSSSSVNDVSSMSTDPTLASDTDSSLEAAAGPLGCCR
Tyrosine-protein kinase Fes/Fps, sequence (P07332 whole entry): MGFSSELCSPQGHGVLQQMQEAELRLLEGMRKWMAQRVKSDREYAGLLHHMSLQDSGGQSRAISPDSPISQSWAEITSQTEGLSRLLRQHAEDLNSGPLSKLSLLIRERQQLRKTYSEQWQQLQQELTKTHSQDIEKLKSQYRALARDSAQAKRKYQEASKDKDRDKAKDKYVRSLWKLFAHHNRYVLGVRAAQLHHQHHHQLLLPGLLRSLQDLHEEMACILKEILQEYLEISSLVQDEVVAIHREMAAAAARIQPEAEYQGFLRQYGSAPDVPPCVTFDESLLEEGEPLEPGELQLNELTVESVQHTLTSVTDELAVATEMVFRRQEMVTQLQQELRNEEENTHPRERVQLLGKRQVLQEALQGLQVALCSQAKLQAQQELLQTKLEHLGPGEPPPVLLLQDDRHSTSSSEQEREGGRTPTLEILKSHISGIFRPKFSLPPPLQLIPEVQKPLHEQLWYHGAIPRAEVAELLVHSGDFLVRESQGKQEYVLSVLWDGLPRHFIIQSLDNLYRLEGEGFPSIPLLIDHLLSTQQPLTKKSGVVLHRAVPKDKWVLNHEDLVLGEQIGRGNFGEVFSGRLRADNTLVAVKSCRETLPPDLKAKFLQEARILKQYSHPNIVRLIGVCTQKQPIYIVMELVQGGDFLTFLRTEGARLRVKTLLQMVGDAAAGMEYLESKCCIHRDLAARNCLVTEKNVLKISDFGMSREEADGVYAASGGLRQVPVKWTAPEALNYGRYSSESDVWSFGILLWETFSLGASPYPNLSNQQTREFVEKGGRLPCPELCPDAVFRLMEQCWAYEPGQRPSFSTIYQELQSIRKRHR
ALK tyrosine kinase receptor, sequence (Q9UM73 whole entry): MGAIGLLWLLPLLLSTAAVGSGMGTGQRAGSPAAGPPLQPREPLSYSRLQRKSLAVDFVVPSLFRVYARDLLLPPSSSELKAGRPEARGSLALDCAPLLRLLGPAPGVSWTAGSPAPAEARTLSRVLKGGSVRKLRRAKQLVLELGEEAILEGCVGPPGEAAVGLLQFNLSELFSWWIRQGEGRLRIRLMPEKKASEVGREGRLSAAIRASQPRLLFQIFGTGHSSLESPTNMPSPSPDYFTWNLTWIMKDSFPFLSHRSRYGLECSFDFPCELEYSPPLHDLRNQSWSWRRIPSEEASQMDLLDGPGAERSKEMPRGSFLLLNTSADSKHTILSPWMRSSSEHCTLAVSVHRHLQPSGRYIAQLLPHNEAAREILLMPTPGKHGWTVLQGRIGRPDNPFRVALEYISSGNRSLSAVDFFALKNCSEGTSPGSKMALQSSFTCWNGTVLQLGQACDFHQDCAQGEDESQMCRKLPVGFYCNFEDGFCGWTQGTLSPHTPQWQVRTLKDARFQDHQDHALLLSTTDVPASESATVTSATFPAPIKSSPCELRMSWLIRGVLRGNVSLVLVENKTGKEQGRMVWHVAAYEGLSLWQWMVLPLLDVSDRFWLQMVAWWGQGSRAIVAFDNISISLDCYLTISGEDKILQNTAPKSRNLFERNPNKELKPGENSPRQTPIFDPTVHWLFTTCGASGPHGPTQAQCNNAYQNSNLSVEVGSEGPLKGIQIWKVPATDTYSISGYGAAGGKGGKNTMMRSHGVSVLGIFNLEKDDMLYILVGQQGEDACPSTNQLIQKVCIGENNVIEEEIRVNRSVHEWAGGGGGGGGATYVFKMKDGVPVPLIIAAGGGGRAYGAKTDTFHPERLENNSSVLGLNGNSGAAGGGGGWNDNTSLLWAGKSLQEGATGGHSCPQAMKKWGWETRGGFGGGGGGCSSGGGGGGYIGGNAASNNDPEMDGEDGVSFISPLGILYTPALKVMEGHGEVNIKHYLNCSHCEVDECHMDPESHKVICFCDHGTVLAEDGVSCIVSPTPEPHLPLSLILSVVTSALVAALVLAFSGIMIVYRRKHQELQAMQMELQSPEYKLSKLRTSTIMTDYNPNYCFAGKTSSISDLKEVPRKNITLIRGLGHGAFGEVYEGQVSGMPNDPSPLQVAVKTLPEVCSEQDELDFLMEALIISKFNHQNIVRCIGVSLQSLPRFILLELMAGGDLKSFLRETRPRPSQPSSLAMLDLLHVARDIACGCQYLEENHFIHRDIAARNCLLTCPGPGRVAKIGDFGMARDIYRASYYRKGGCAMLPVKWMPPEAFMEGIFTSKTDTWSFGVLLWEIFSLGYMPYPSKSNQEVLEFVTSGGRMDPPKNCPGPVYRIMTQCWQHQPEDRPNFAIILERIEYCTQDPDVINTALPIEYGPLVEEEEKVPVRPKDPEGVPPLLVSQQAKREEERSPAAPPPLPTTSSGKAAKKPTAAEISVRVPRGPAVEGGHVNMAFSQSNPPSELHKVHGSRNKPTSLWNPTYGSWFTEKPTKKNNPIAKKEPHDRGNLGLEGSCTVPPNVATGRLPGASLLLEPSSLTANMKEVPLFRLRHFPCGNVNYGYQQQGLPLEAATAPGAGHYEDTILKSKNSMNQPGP
Serine/threonine-protein kinase Chk2, sequence (O96017 whole entry): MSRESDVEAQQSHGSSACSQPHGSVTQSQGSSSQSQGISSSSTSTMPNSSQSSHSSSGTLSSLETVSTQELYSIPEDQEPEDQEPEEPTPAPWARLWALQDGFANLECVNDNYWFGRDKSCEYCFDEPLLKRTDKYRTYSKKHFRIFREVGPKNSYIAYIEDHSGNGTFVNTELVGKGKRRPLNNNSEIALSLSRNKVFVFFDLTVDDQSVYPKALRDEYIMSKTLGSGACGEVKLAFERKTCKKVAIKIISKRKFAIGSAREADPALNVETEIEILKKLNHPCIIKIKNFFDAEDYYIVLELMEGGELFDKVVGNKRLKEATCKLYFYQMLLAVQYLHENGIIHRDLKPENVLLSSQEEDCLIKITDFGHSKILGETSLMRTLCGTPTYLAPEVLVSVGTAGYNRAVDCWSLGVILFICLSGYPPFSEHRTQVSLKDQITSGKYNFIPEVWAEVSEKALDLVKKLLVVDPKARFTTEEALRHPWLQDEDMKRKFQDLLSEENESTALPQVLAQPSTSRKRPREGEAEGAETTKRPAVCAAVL

For the compound `COc1c(Nc2ncc(Cl)c(N[C@H]3[C@@H](C(N)=O)[C@@H]4C=C[C@H]3C4)n2)ccc2c1CC[C@@H](N1CCOCC1)CC2`, the AUC was 989 ng·h/mL in series [1] and 4830 ng·h/mL in [10]. The inhibition in series [2] and in [5] was over 90% in each case. For the same compound, the IC50 in series [3] was determined as 20 nM; in series [4], 112 nM; in [6], 48 nM; in [16], 88 nM. Also, the “growth inhibition (GI)” value in the series on NB1643 is “Active”. Further, the bioavailability in series [7] is 50%. The compound also gave a half-life in [8] of 2.3 h. Also, the results for the distribution volume (Vd) in series [9] and in [13] were 1.8 L/kg and 1.3 L/kg, respectively. For the same compound, the concentration at 2 h in [11] was 2630 ng/g; in series [12], 4040 ng/g; in series [15], 4180 ng/mL. For the same compound, the clearance in series [14] was 29 mL/min/kg. In addition, in series [17], the Cmax is 2750 ng/mL.
